Values after ≈ are worked out from the molar mass of the structure shown.
Columns and labels:
Staphylococcus aureus [1] = test: Antibacterial activity against Staphylococcus aureus RN4220 by serial dilution method; assay type: functional
Summary of the method: (§1)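 Broth microdilution MIC. Bacteria grown to mid-log phase in Mueller-Hinton broth, diluted 1000-fold, and inoculated at 10^5 CFU/mL. Compounds in DMSO (final ≤0.05%) were given as two-fold serial dilutions, final 64-0.25 µg/mL. Plates were incubated 24 h at 37 °C and growth read at 650 nm. MIC is the lowest concentration giving complete growth inhibition. Three independent experiments; oxacillin and norfloxacin served as positive controls.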

Staphylococcus aureus [2] = test: Antibacterial activity against quinolone-resistant Staphylococcus aureus CCARM 3505 by serial dilution method; assay type: functional; summary of the method: as §1
Staphylococcus aureus [3] = test: Antibacterial activity against Staphylococcus aureus RN4220 after 24 hrs by microtiter ELISA; assay type: functional; details: RN4220, 24 h; summary of the method: as §1
Streptococcus mutans = test: Antibacterial activity against Streptococcus mutans 3289 after 24 hrs by microtiter ELISA; assay type: functional; details: Streptococcus mutans, 3289, 24 h
Summary of the method: (§2)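 Two-fold serial broth dilution in Mueller-Hinton broth, final 64-0.25 µg/mL; compounds in DMSO (final ≤0.05%). Mid-log cultures diluted 1000-fold, inoculum 10^5 CFU/mL; oxacillin and norfloxacin as positive controls. After 24 h at 37 °C, growth read at 650 nm on a microtiter ELISA reader; MIC = lowest level giving complete growth inhibition. Run three times.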

Escherichia coli = test: Antibacterial activity against Escherichia coli KCTC 1924 after 24 hrs by microtiter ELISA; assay type: functional; details: KCTC 1924, 24 h; summary of the method: as §2
Candida albicans = test: Antifungal activity against Candida albicans 7535 after 24 hrs by microtiter ELISA; assay type: functional; details: Candida albicans, 7535, 24 h; summary of the method: as §2
Staphylococcus aureus [4] = test: Antibacterial activity against methicillin-resistant Staphylococcus aureus CCARM 3167 after 24 hrs by microtiter ELISA; assay type: functional; details: CCARM 3167, 24 h; summary of the method: as §1
Staphylococcus aureus [5] = test: Antibacterial activity against methicillin-resistant Staphylococcus aureus CCARM 3506 after 24 hrs by microtiter ELISA; assay type: functional; details: CCARM 3506, 24 h; summary of the method: as §1
Staphylococcus aureus [6] = test: Antibacterial activity against quinolone-resistant Staphylococcus aureus CCARM 3505 after 24 hrs by microtiter ELISA; assay type: functional; details: CCARM 3505, 24 h; summary of the method: as §1
Staphylococcus aureus [7] = test: Antibacterial activity against quinolone-resistant Staphylococcus aureus CCARM 3519 after 24 hrs by microtiter ELISA; assay type: functional; details: CCARM 3519, 24 h; summary of the method: as §1
L02 = test: Cytotoxicity against human L02 cells assessed as inhibition of cell growth measured after 24 hrs by MTT assay; assay type: cell-based; details: L02, 24 h
Summary of the method: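 L02 normal human liver cells seeded at 1.8 × 10^4 cells/well in DMEM with 10% FBS and antimycotic. Exposed 24 h at 37 °C, 5% CO2 to 200-1.625 µM, compounds in 10% DMSO. MTT (2.5 mg/mL) added for 4 h, formazan dissolved in DMSO, OD at 570 nm. Untreated cells as negative control; IC50 = 50% growth inhibition; triplicate.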

[8] = target: Dihydrofolate reductase (Homo sapiens) (UniProt P00374); test: Inhibition of human DHFR at 10 umol/L measured after 1.5 hrs by ELISA relative to control
Dihydrofolate reductase (Homo sapiens), sequence (P00374 whole entry, looked up): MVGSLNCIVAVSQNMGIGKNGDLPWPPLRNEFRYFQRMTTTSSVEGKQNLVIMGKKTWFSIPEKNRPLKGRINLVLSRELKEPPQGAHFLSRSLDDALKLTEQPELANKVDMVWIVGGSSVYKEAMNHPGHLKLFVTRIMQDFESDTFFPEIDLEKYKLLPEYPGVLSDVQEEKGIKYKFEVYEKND

Staphylococcus aureus [9] = test: Antibacterial activity against Staphylococcus aureus by serial dilution method; assay type: functional; summary of the method: as §2

SMILES	MIC (Staphylococcus aureus [1]) [µg/mL]	MIC (Staphylococcus aureus [2]) [µg/mL]	MIC (Staphylococcus aureus [3]) [µg/mL]	MIC (Streptococcus mutans) [µg/mL]	MIC (Escherichia coli) [µg/mL]	MIC (Candida albicans) [µg/mL]	MIC (Staphylococcus aureus [4]) [µg/mL]	MIC (Staphylococcus aureus [5]) [µg/mL]	MIC (Staphylococcus aureus [6]) [µg/mL]	MIC (Staphylococcus aureus [7]) [µg/mL]	IC50 (L02) [µM]	inhibition [8] [%]	MIC (Staphylococcus aureus [9]) [µg/mL]
NC1=NC(c2ccc3cc(OCc4ccc(Cl)cc4Cl)ccc3c2)N=C(N2CCOCC2)N1 (centres undefined)	1 (≈ 2.06 µM)	1 (≈ 2.06 µM)	–	–	–	–	–	–	–	–	–	–	–
NC1=NC(c2cn(-c3ccc([N+](=O)[O-])cc3)nc2-c2ccc(Cl)cc2Cl)N=C(NCCc2ccccc2)N1 (centres undefined)	–	–	1 (≈ 1.82 µM)	1 (≈ 1.82 µM)	1 (≈ 1.82 µM)	1 (≈ 1.82 µM)	1 (≈ 1.82 µM)	1 (≈ 1.82 µM)	1 (≈ 1.82 µM)	1 (≈ 1.82 µM)	50.5	92	–
CN(C)C1=NC(c2cn(-c3ccc([N+](=O)[O-])cc3)nc2-c2ccc(Cl)cc2Cl)N=C(N)N1 (centres undefined)	–	–	2 (≈ 4.23 µM)	4 (≈ 8.45 µM)	2 (≈ 4.23 µM)	4 (≈ 8.45 µM)	2 (≈ 4.23 µM)	2 (≈ 4.23 µM)	4 (≈ 8.45 µM)	2 (≈ 4.23 µM)	> 100	–	–
NC1=NC(c2cn(-c3ccc([N+](=O)[O-])cc3)nc2-c2ccc(Cl)cc2Cl)N=C(N2CCOCC2)N1 (centres undefined)	–	–	2 (≈ 3.88 µM)	8 (≈ 15.5 µM)	4 (≈ 7.76 µM)	4 (≈ 7.76 µM)	2 (≈ 3.88 µM)	2 (≈ 3.88 µM)	4 (≈ 7.76 µM)	4 (≈ 7.76 µM)	> 100	–	–
CN(C)C1=NC(c2cn(-c3ccc([N+](=O)[O-])cc3[N+](=O)[O-])nc2-c2ccc(Cl)cc2Cl)N=C(N)N1 (centres undefined)	–	–	8 (≈ 15.4 µM)	8 (≈ 15.4 µM)	8 (≈ 15.4 µM)	8 (≈ 15.4 µM)	4 (≈ 7.72 µM)	4 (≈ 7.72 µM)	8 (≈ 15.4 µM)	16 (≈ 30.9 µM)	> 100	–	–
O=C(O)CN1C(=O)/C(=C/c2cn(-c3ccc([N+](=O)[O-])cc3[N+](=O)[O-])nc2-c2ccc(Cl)cc2Cl)SC1=S	–	–	–	–	–	–	–	–	–	–	–	–	16 (≈ 27.6 µM)
CN(C)C1=NC(c2cn(-c3ccc([N+](=O)[O-])cc3[N+](=O)[O-])nc2-c2ccccc2F)N=C(N)N1 (centres undefined)	–	–	64 (≈ 137 µM)	64 (≈ 137 µM)	32 (≈ 68.5 µM)	32 (≈ 68.5 µM)	64 (≈ 137 µM)	32 (≈ 68.5 µM)	64 (≈ 137 µM)	64 (≈ 137 µM)	–	–	–
CN(C)C1=NC(c2cn(-c3ccc([N+](=O)[O-])cc3[N+](=O)[O-])nc2-c2ccccc2[N+](=O)[O-])N=C(N)N1 (centres undefined)	–	–	> 64	> 64	> 64	> 64	> 64	> 64	> 64	> 64	–	–	–
CN(C)C1=NC(c2cn(-c3ccc([N+](=O)[O-])cc3[N+](=O)[O-])nc2-c2ccc(Br)cc2)N=C(N)N1 (centres undefined)	–	–	8 (≈ 15.1 µM)	16 (≈ 30.3 µM)	8 (≈ 15.1 µM)	8 (≈ 15.1 µM)	8 (≈ 15.1 µM)	4 (≈ 7.57 µM)	4 (≈ 7.57 µM)	8 (≈ 15.1 µM)	–	–	–

From ChEMBL document CHEMBL4316612, “Synthesis of novel dihydrotriazine derivatives bearing 1,3-diaryl pyrazole moieties as potential antibacterial agents” (Bioorg Med Chem Lett, 2019)
